We go through one molecule from ChEMBL document CHEMBL3853327 (J Med Chem, 2016).

Data set [1] relates to Human immunodeficiency virus 1. The data set is described as follows: Antiviral activity against HIV1 3B harboring reverse transcriptase Y181C mutant infected in human MT4 cells assessed as protection against virus induced cytotoxicity after 5 days by MTT assay. The data set is classed as functional, cell-based. Conditions: Human immunodeficiency virus 1, 3B, MT4, 120 h. A digest of the protocol:
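MTT cytopathicity assay in MT-4 cells (6 × 10^5 cells/mL). Compounds serially diluted 5-fold in triplicate wells, run in parallel on infected and mock-infected cells. Virus added at 100−300 CCID50 per well. Viability read spectrophotometrically at 540 and 690 nm after 5 days, using the median OD of three wells.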
For orientation: Tetrazolium dyes change colour on reduction, which living cells bring about.

Data set [2] in a line: Selectivity index, ratio of CC50 for human mock-infected MT4 cells to EC50 for HIV1 3B harboring reverse transcriptase K103N mutant infected in human MT4 cells. The data set is classed as toxicity, cell-based. Conditions: MT4 cells (mock-infected for CC50, HIV-1 infected for EC50). A digest of the protocol:
(§1)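 Selectivity index is CC50/EC50. CC50 is the concentration that reduces OD540 of mock-infected MT-4 cells by 50% in the 5-day MTT assay. EC50 is the 50% protection from virus-induced cytopathicity, measured in parallel on infected wells.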

The nature of data set [3]: MRT (0 to t) in Sprague-Dawley rat plasma at 8 mg/kg administered through oral gavage measured at 5 mins to 24 hrs post dosing by LC/MS analysis. The data set is classed as ADME, organism-based. The procedure, abridged:
(§2)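 Male Sprague-Dawley rats, ten randomly split into two groups (n = 5), single gavage dose of 8 or 16 mg·kg−1 in PEG 400/normal saline (70/30, V/V). Jugular sinus blood into heparinized tubes at 5 min to 24 h; plasma separated at 2200g for 8 min, stored −20 °C. Methanol precipitation with internal standard, LC-MS quantitation against plasma standard curves. Parameters reported as mean ± SD.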

Data set [4] deals with Human immunodeficiency virus 1. The data set is described as follows: Fold resistance, ratio of EC50 for HIV1 3B harboring reverse transcriptase Y188L mutant infected in human MT4 cells to EC50 for wild type HIV1 3B harboring reverse transcriptase infected in human MT4 cells. The data set is classed as functional. A digest of the protocol: (§3)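 Fold resistance is the EC50 against the mutant HIV-1 strain divided by the EC50 against WT IIIB. Both EC50s come from the MT-4 MTT cytoprotection assay (5-day read, 100−300 CCID50 inoculum).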

Data set [5] concerns Human immunodeficiency virus 1. Kind of data set: Potency index, ratio of ETV EC50 to compound EC50 for HIV1 3B harboring reverse transcriptase F227L/V106A double mutant infected in human MT4 cells. The data set is classed as functional.
For data set [6], the system named is Human immunodeficiency virus 1. The data set is described as follows: Antiviral activity against HIV1 3B harboring reverse transcriptase Y188L mutant infected in human MT4 cells assessed as protection against virus induced cytotoxicity after 5 days by MTT assay. The data set is classed as functional, cell-based. The settings on record: Human immunodeficiency virus 1, 3B, MT4, 120 h. A digest of the protocol: (§4)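 MTT cytopathicity assay in MT-4 cells (6 × 10^5 cells/mL). Compounds serially diluted 5-fold in triplicate wells, run in parallel on infected and mock-infected cells. Virus added at 100−300 CCID50 per well. Viability read spectrophotometrically at 540 and 690 nm after 5 days, using the median OD of three wells. EC50 is the concentration giving 50% protection from viral cytopathogenicity.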

In data set [7] the test system is Human immunodeficiency virus 1. The data set is described as follows: Potency index, ratio of ETV EC50 to compound EC50 for HIV1 3B harboring reverse transcriptase L100I mutant infected in human MT4 cells. The data set is classed as functional.
Data set [8] in a line: Cmax in Sprague-Dawley rat plasma at 8 mg/kg administered through oral gavage measured at 5 mins to 24 hrs post dosing by LC/MS analysis. The arrangement: dose 8 mg/kg, route oral. Type of data set: ADME, organism-based. The settings on record: in vivo. A digest of the protocol: as §2
Data set [9] is described as follows: Antiviral activity against HIV2 ROD harboring reverse transcriptase infected in human MT4 cells assessed as protection against virus induced cytotoxicity after 5 days by MTT assay. The data set is classed as functional, cell-based, Human immunodeficiency virus type 2 (ISOLATE ROD). Conditions: Human immunodeficiency virus 2, MT4, 120 h. A digest of the protocol:
as §4

Data set [10] in a line: Apparent clearance during terminal phase in Sprague-Dawley rat plasma at 16 mg/kg administered through oral gavage measured at 5 mins to 24 hrs post dosing by LC/MS analysis. Type of data set: ADME, organism-based. Conditions: read-out: CLz/F (converted). The procedure, abridged: as §2
Data set [11] can be described thus: Apparent volume of distribution during terminal phase in Sprague-Dawley rat plasma at 8 mg/kg administered through oral gavage measured at 5 mins to 24 hrs post dosing by LC/MS analysis. Type of data set: ADME, organism-based. The settings on record: read-out: Vz/F. A digest of the protocol: as §2
Data set [12] deals with Human immunodeficiency virus 1. Kind of data set: Antiviral activity against HIV1 3B harboring reverse transcriptase K103N mutant infected in human MT4 cells assessed as protection against virus induced cytotoxicity after 5 days by MTT assay. Type of data set: functional, cell-based. Conditions: Human immunodeficiency virus 1, 3B, MT4, 120 h. A digest of the protocol: as §4

Data set [13] can be described thus: AUC (0 to t) in Sprague-Dawley rat plasma at 16 mg/kg administered through oral gavage measured at 5 mins to 24 hrs post dosing by LC/MS analysis. The data set is classed as ADME, organism-based. Also on record: time lower 0.083 hr, dose 16 mg/kg, time upper 24 hr, route oral. The procedure, abridged: as §2
The nature of data set [14]: AUMC (0 to t) in Sprague-Dawley rat plasma at 16 mg/kg administered through oral gavage measured at 5 mins to 24 hrs post dosing by LC/MS analysis. The settings on record: in vivo. The data set is classed as ADME, organism-based. The procedure, abridged:
as §2

The subject of data set [15] is Human immunodeficiency virus 1. Kind of data set: Antiviral activity against HIV1 3B harboring reverse transcriptase F227L/V106A double mutant infected in human MT4 cells assessed as protection against virus induced cytotoxicity after 5 days by MTT assay. The settings on record: Human immunodeficiency virus 1, 3B, MT4, 120 h. The data set is classed as functional, cell-based. A digest of the protocol:
as §4

For data set [16], the system named is Human immunodeficiency virus 1. The data set is described as follows: Fold resistance, ratio of EC50 for HIV1 3B harboring reverse transcriptase K103N mutant infected in human MT4 cells to EC50 for wild type HIV1 3B harboring reverse transcriptase infected in human MT4 cells. Type of data set: functional. The procedure, abridged:
as §3

For data set [17], the system named is Human immunodeficiency virus 1. Kind of data set: Fold resistance, ratio of EC50 for HIV1 3B harboring reverse transcriptase F227L/V106A double mutant infected in human MT4 cells to EC50 for wild type HIV1 3B harboring reverse transcriptase infected in human MT4 cells. Type of data set: functional. A digest of the protocol:
as §3

The nature of data set [18]: Inhibition of recombinant wild type HIV1 reverse transcriptase using DIG-dUTP/biotin-dUTP/dTTP assessed as suppression of biotin-dUTP incorporation after 1 hr by ELISA. Also on record: species or system Human immunodeficiency virus 1. The procedure, abridged: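 Recombinant WT HIV-1 RT in a Roche colorimetric kit: template plus DIG-dUTP, biotin-dUTP and dTTP, ±inhibitor, 1 h at 37 °C. Product captured on streptavidin plate 1 h at 37 °C, anti-DIG-POD 1 h at 37 °C, ABTS developed at 25 °C, read at OD405. IC50 is the concentration inhibiting biotin-dUTP incorporation by 50%.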
(In an ELISA, binding on a coated surface is turned into a signal by an enzyme label.)

Data set [19] deals with Human immunodeficiency virus 1. The data set is described as follows: Fold resistance, ratio of IC50 for recombinant HIV1 reverse transcriptase K103N/Y181C double mutant to IC50 for wild type HIV1 reverse transcriptase. A digest of the protocol: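 Ratio of mutant to WT IC50. Recombinant WT and K103N/Y181C RT were assayed with a kit: template plus DIG-dUTP, biotin-dUTP and dTTP, with or without inhibitor, 1 h at 37 °C. Product was captured on streptavidin, detected with anti-DIG-POD and ABTS, and read at 405 nm. IC50 is the concentration inhibiting biotin-dUTP incorporation by 50%.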

Data set [20] relates to Human immunodeficiency virus 1. Kind of data set: Fold resistance, ratio of EC50 for HIV1 3B harboring reverse transcriptase E138K mutant infected in human MT4 cells to EC50 for wild type HIV1 3B harboring reverse transcriptase infected in human MT4 cells. Type of data set: functional. A digest of the protocol:
as §3

For data set [21], the system named is Human immunodeficiency virus 1. The data set is described as follows: Potency index, ratio of ETV EC50 to compound EC50 for HIV1 3B harboring reverse transcriptase E138K mutant infected in human MT4 cells. Type of data set: functional.
Data set [22] can be described thus: Selectivity index, ratio of CC50 for human mock-infected MT4 cells to EC50 for HIV1 RES056 harboring reverse transcriptase K103N/Y181C double mutant infected in human MT4 cells. The data set is classed as toxicity, cell-based. Conditions: MT4 cells (mock-infected for CC50, HIV-1 infected for EC50). A digest of the protocol:
as §1

Data set [23] in a line: Selectivity index, ratio of CC50 for human mock-infected MT4 cells to EC50 for HIV1 3B harboring reverse transcriptase F227L/V106A double mutant infected in human MT4 cells. Conditions: MT4 cells (mock-infected for CC50, HIV-1 infected for EC50). The data set is classed as toxicity, cell-based. The procedure, abridged: as §1

The EC50 is the midpoint of the concentration-response curve. One may read the MRT last as the average time that molecules of a dose stay in the body. By Cmax is commonly meant the highest concentration seen after dosing. In general, AUC(0-t) refers to the area under the concentration-time curve up to a stated or last time point. A higher AUC(0-t) goes with more exposure. As a reminder, the IC50 is the point on the concentration scale where inhibition reaches its midpoint. `Cc1cc(C#N)cc(C)c1Oc1nc(NC2CCN(Cc3ccc(S(N)(=O)=O)cc3)CC2)nc2ccsc12`: the EC50 in [1] is 3.2 nM; in data set [6], 3 nM; in data set [9], ≥ 228000 nM; in data set [12], 2.9 nM; in [15] it was 4.2 nM. The figures for the selectivity ratio in data set [2], in data set [22] and in [23] were > 67400, 53500 and > 78100, respectively. Also, the MRT last in data set [3] is 3.44 h. Further, the “Ratio EC50” value is <3 in data set [4]; 7 in [5]; 1.6 in [7]; <3 in data set [16]; <3 in data set [17]; <3 in data set [20]. Also, the “Ratio EC50” value in [21] came to 5. In data set [8], the highest level (Cmax) was 415 ng/mL. For the same molecule, in data set [10], the CL/F was 155 mL/min/kg. In addition, in data set [11], the Vd/F came out at 38.2 L/kg. The same molecule yielded an AUC(0-t) in [13] of 1670 ng·h/mL. This molecule also came in with an AUMCt in data set [14] of 5458.8 ug/L.hr. Besides, in [18], the IC50 was found to be 300 nM. Also, the Ratio IC50 in [19] is 1.2.
